Assay: Toxicity liver stage against HepG2, at 10uM
Assay type: cell-based
Set-up: test concentration 10 uM, cell line HepG2-A16-CD81EGFP
Conditions: human, HepG2-A16-CD81EGFP cells; read-out: INHIBITION
Method in brief: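 Uninfected HepG2-A16-CD81EGFP cells, 3 × 10^3 per well, 1536-well, plated on prespotted compound at 10 μM final, parasite-free screening media added to match infected plates; puromycin 10 μM positive, DMSO 0.5% negative; run in parallel with 48 h PbLuc assay at 37 °C, 5% CO2; viability by CellTiter-Glo luminescence, normalized to controls.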

Structure (SMILES) | cytotoxicity at 10 µM [%]
c1cc2nccc(CC3CCCN(Cc4ncc[nH]4)CC3)c2cn1 (stereo not drawn) | -2.06
CCC(NS(=O)(=O)c1ccc(C(=O)NC2CC2)cc1)c1ccnn1C (stereo not drawn) | 9.65
CCc1nc2n(n1)CC(NCC(=O)Nc1cc(C(C)(C)C)no1)CC2 (stereo not drawn) | -9.26
Cc1cnn(CC(C)Nc2nc(C)cc(N(C)C)n2)c1 (stereo not drawn) | 7.07
COCCN1CCCC1Cn1nc(C)cc1C (stereo not drawn) | 1.31
CC1CCCN(c2nccn3c(=O)[nH]nc23)C1 (stereo not drawn) | 12.1
CCCC(=O)N1CCC([C@@H]2C[C@H](C(F)(F)F)n3nc(C)cc3N2)CC1 | -16.1
Cc1nnc(C(C)N2CCN(Cc3ccc(C(F)(F)F)cc3)CC2)o1 (stereo not drawn) | 8.15
Cc1csc([C@@H]2C[C@@H]3CCN(C(=O)c4cccn4C)C[C@H]3O2)n1 | 4.12
CCN(CC)Cc1nc2c(o1)CN(C(=O)c1ccc3[nH]ccc3c1)C2 | 7.07
CCNc1ncc(C(=O)NCC2OCCc3ccccc32)cn1 (stereo not drawn) | -53.1
CN1CCC(c2cccc(-c3ccc(C(=O)O)cc3)n2)CC1 | -0.358
N#CCCN(C(=O)CCc1cscn1)c1ccc2c(c1)OCCO2 | -2.12
Cc1cc(C)n(CC2CCCN2C(=O)CCCNc2ncccn2)n1 (stereo not drawn) | -19
CC1(C)CN(S(=O)(=O)N2CCCC2)CC1c1ccccc1 (stereo not drawn) | -0.71
O=C(NC1CCCCC1)N1C[C@H]2CN(c3cnccn3)C[C@@]2(C(=O)O)C1 | 13.7
O=C([C@H]1C[C@H]2OCC[C@H]2N(Cc2ccc(F)cc2)C1)N1CCCCO1 | -65.5
O=C(NC1CCC1)[C@H]1C[C@@H]2[C@@H](C1)OCCN2CC1CC1 | -2.17
Cc1noc([C@@]23CCO[C@@H]2CCN(C(=O)c2c(C)noc2C)C3)n1 | 8.4
O=C(c1cnccn1)N1CCN(CC2CC2)c2ncccc2C1 | -3.99
O=C(Cn1nc2ccccc2n1)N1CCCC(O)(CO)C1 (stereo not drawn) | -6.66
CC(C)N(CCNC(=O)c1ccc(S(=O)(=O)NC2CC2)cc1)C(C)C | -65.8

Structure (SMILES) | cytotoxicity at 10 µM [%]
CC(C)(C)n1ncc2c1CCCC2NCc1ccc2ncccc2c1 (stereo not drawn) | 7.74
O=C(O)c1ccccc1-c1ccc(CN2CC(O)C2)cc1 | -0.363
Cc1nn(C)c(C)c1C1CCCN1Cc1nc(-c2ccco2)oc1C (stereo not drawn) | -4.27
COc1cc(N2C[C@H]3OCC[C@H]3[C@H](C(=O)NC3CC3)C2)ncn1 | -8.83
CN1CCN(C(=O)CCCc2ccccn2)c2ccc(F)cc21 | 1.66
Cc1ncc(CN2CCOCC2)c2cc(C(=O)c3ccc(Br)cc3)oc12 | 3.54
C[C@@H](NC(=O)c1cnccn1)c1c(-c2ccc(F)cc2)noc1C(=O)O | 1.02
COCCN1CC(c2cc(O)nc(NC(C)C)n2)CC1=O (stereo not drawn) | -39.7
Cc1cccc(CN2C[C@@H]3CN(C(=O)NC(C)C)C[C@@H]3C2=O)n1 | 2.91
CCCc1nc(CNc2cccc(C(=O)N3CCCC(O)C3)c2)no1 (stereo not drawn) | -5.35
CCOCCC(=O)N1CCCN(c2ccccc2C)CC1 | -7.68
Cc1ccccc1C(=O)NC[C@@H]1CCN(C(=O)C2(O)CCCC2)C[C@H]1O | -38.7
COc1ccc2cc(CN(C)CCc3cn[nH]c3)c(=O)[nH]c2c1 | 0.363
CC(C)N1CC[C@@](C)(O)[C@H](n2ccc(=O)[nH]c2=O)C1 | 6.61
Cc1csc(C2CCCCN2C(=O)c2cn[nH]c2C)n1 (stereo not drawn) | -1.53
N#Cc1ccc(NCc2cc3n(n2)CCCN(C(=O)C2CCC2)C3)nc1 | -127
CN(Cc1cccs1)c1nc2c(cnn2C(C)(C)C)c(=O)[nH]1 | 9.75
CN1CC2(CCCN(Cc3nnc(-c4cccc(F)c4)o3)C2)OC1=O (stereo not drawn) | -1.66
CS(=O)(=O)N1CCC(c2nnc3ccc(C(=O)NC4CCC4)cn23)C1 (stereo not drawn) | 3.6
CC(C)CN1CCc2c(CN(C)Cc3ccco3)cncc2C1 | 8.1
CN(C)CCNc1cc(-c2ccccc2C(N)=O)c2cc[nH]c2n1 | 0.343
O=C(NCCC1=CCCCC1)C1CCN(c2ccc3nncn3n2)CC1 | -2.96

Structure (SMILES) | cytotoxicity at 10 µM [%]
Cc1n[nH]c(C)c1-c1cc(-c2ccc[nH]2)nc(N)c1C#N | 12.4
Cn1cnc(S(=O)(=O)N2CCCC2c2cnccn2)c1 (stereo not drawn) | -28.4
COCCN(C)[C@@H]1c2ccccc2C2(CCNCC2)[C@H]1O | -4.61
Cn1cc(CCNC(=O)NCc2ccc3c(c2)OCCO3)cn1 | -10.7
COc1cccc(F)c1C(C)NC(=O)NCCc1ccc(C)nc1 (stereo not drawn) | -2.13
C[C@@H]1CN(C(=O)C2CCS(=O)(=O)CC2)C[C@]1(C)O | -4.11
CC(C)N(CCS(C)(=O)=O)Cc1csc(-c2ccccc2F)n1 | -49.3
O=C(Nc1cccn(CC(F)(F)F)c1=O)c1ccc(F)cc1 | 14.3
Cc1nn(C)c(Cl)c1C1CCCN1Cc1noc(C2CC2)n1 (stereo not drawn) | -1.64
O=C1CCCc2[nH]c(=O)c(C(=O)N(Cc3ccsc3)C3CC3)cc21 | -10.8
CN(C)C(=O)[C@@H]1CC[C@@H]2[C@@H](CCN2Cc2nccs2)O1 | 1.97
O[C@H]1CN(CCCOc2ccccc2F)CC[C@@]12CCCO2 | 3.06
CN1CCN(c2ccc(NS(=O)(=O)c3ccc(Cl)s3)cc2C(=O)O)CC1 | -1.08
COc1cccc(CN(C)CCCn2cnc3c(N)ncnc32)c1 | -2.63
Cc1nccc(-c2cccc(NCC(=O)N3CCNC(=O)C3)c2)n1 | -0.797
CNCC(=O)N1CCCC(c2ccnc(Nc3cnccn3)n2)C1 (stereo not drawn) | -11.6
Cc1cnn(CC2CCCCN2CC(=O)N(C)Cc2ccc(C)o2)c1 (stereo not drawn) | 10.6
NC(=O)NC(=O)CCSCc1coc(-c2ccc(F)cc2)n1 | -7.45
OCCOc1nc(-c2ccccc2Cl)no1 | -10.5
COc1cc(CC2CC(C(N)=O)=NO2)cc2c1OCO2 (stereo not drawn) | 5.32
CC(C)NC(=O)CC1COC2(CCN(Cc3ccco3)CC2)C1 (stereo not drawn) | -0.567
Cc1sc2nc(C(F)(F)F)nc(N3CCN(C)CC3)c2c1C | -3.47

Structure (SMILES) | cytotoxicity at 10 µM [%]
Cc1nn(C)c2nc(C3CC3)c(Cl)c(C(=O)O)c12 | 7.44
CN(C)C(=O)c1cncnc1-c1ccc(CNC(=O)C2CCCO2)cc1 (stereo not drawn) | 5.55
COC(=O)CCCn1ccnc1-c1ccc(OC)c(F)c1F | -2.8
COc1cccn(CC(=O)N2CCCC3(CCOCC3)C2)c1=O | 8.78
Cc1nc([C@H]2C[C@@H]3CCN(Cc4ccc5c(c4)OCO5)C[C@H]3O2)no1 | -110
Cc1ccc(-c2nc(CN3CCOC(Cn4cccn4)C3)co2)cc1 (stereo not drawn) | -5.3
Cc1ccc(C(=O)N2C[C@@H]3C[C@@H](c4nnc(C5CC5)o4)O[C@@H]3C2)s1 | -133
CN1C(=O)CC(c2cnn(C)c2)C12CCN(C(=O)c1cscn1)CC2 (stereo not drawn) | -76.6
CC(NC(=O)NCc1cccs1)c1ccc2c(c1)CCC(=O)N2 (stereo not drawn) | 5.41
CN1CC(c2ccccc2)CC12CCN(C(=O)c1c(Cl)cnn1C)CC2 (stereo not drawn) | -17
CCCC(C)NCc1cnc(-c2cccc(C)c2)nc1 (stereo not drawn) | -11.7
OC(CNc1cncc(OCc2ccccc2)n1)c1ccco1 (stereo not drawn) | -1.53
O=C(c1nccc2ccccc12)N(Cc1ccco1)CC1CCCO1 (stereo not drawn) | -6.25
COc1cc(OC)cc(C2(O)CCN(Cc3nc(C)c(C)o3)CC2)c1 | -7.06
Cc1cc(OCc2ccc(C(=O)O)s2)ccc1Cl | 12.2
CNC(=O)[C@@H]1[C@@H](c2ccccc2)CN2CCN(Cc3ccco3)C[C@H]12 | -1.94
NC(=O)c1ccc(C2CCCNC2)nc1 (stereo not drawn) | -15.1
O=C(O)c1csc(NCCc2ccccc2)n1 | 0.501
CCc1nccn1C1CCCN(C(=O)C2=NN(C)C(=O)CC2)C1 (stereo not drawn) | -17.7
CCCNc1ccc(C(=O)NCCc2cccc(OC)c2)cn1 | 0.267
COCc1noc(-c2ccc(N3CCCCC3CCCO)nc2)n1 (stereo not drawn) | -3.31
O=C(Nc1ccccc1Cn1cncn1)C1CCN(C2CCCCC2)C1 (stereo not drawn) | -5.14

Structure (SMILES) | cytotoxicity at 10 µM [%]
Cc1n[nH]c(C)c1-c1nccnc1CC1CCN(S(C)(=O)=O)C1 (stereo not drawn) | -10.4
CCOCCCC(=O)N1CCCC1c1nc(-c2ccccc2F)c[nH]1 (stereo not drawn) | 12.5
COc1ccc(F)c(CN2CCCC3(CCN(C(=O)CSC)C3)C2)c1 (stereo not drawn) | 0.15
CSCC(=O)N1CCc2c(cnc(C)c2-c2noc(-c3cscn3)n2)C1 | 0.86
Cc1nnc(C(C)N2CCCN(Cc3ccc(C#N)cc3)CC2)o1 (stereo not drawn) | -11.1
CC(C)N1CCC(C(=O)N2CCC(C(O)c3nccn3C)CC2)CC1 (stereo not drawn) | -2.7
COc1ncccc1NC(=O)C1CC(=O)N(Cc2ccccn2)C1 (stereo not drawn) | -1.2
CNC(=O)NC(=O)C(C)N1CCN(C2CCCC2)CC1 (stereo not drawn) | -14
Cc1cc(C)c(CNC(=O)NCCC2CCCO2)c(=O)[nH]1 (stereo not drawn) | -6.33
FC(F)(F)Cn1cc(NCc2cscn2)cn1 | -8.51
O=C(CCC1CCN(C(=O)c2cc[nH]c2)CC1)NCc1cccc(Cl)c1 | -2.11
Cc1cncc(C2CCN(Cc3ccsc3)CC2)n1 | 4.86
CC(C)CN(Cc1ccsc1)C(=O)CCCn1cncn1 | -47.9
Cc1ccc2cc(C(=O)N3CCCN(C)CC3)ccc2n1 | -54.3
Cc1c[nH]c(C2CCCN(C(=O)CCc3c(C)n[nH]c3C)C2)n1 (stereo not drawn) | 4.88
CC1CCC(NC(=O)Nc2ccc(CC(=O)N(C)C)cc2)CC1 (stereo not drawn) | 3.85
Cc1ncc(C(=O)NCCNc2ccncc2)s1 | 1.72
COc1c(C)cnc(CN2CCn3c(nnc3C(C)C)C2)c1C | 5.56
COc1ccccc1CNc1c(O)c(=O)c1=O | 4.65
Cc1ccc(Cl)cc1N1CCC(CNC(=O)CCn2ccnc2)C1 (stereo not drawn) | -9.7

Source: ChEMBL document CHEMBL4513216, “Probing the Open Global Health Chemical Diversity Library for Multistage-Active Starting Points for Next-Generation Antimalarials” (ACS Infect Dis, 2020)
